UPR CHOP act – activators of apoptotic CHOP UPR arm, primary screen, cell-based, CHO-CHOP luciferase reporter, luminescence, uHTS; UPR activation; percent of tunicamycin response over DMSO baseline; activation, % at 10 µM; 330,000 compounds, 0.34% hits; AID 449763, 2010;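 active means at 10 µM dose, activation of 40% or more, normalized to positive control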;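 further: 100% = tunicamycin at 10 µg/mL and 0% = DMSO alone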
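measured by = luciferase luminescence | assay system = CHO-CHOP cells, stable luciferase reporter of PERK-eIF2a-CHOP signalling | amount = 500 reporter cells seeded per well | timing = 6 h compound exposure at 37 °C after overnight seeding | controls = positive tunicamycin 10 µg/mL, negative DMSO alone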
PfM18AAP inh-1 – PfM18AAP inhibitors, malaria aminopeptidase, primary screen, biochemical, QFRET, recombinant enzyme | M18 aspartyl aminopeptidase (Plasmodium falciparum 3D7) | H-Glu-NHMec fluorogenic cleavage | inhibition, % at 7.35 µM | 290,000 compounds, 1.2% hits;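 active means inhibition above the campaign mean inhibition over all tested compounds plus 3 SD, cut at about 28% in these data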;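 further: 0% = plate median of test compound wells and 100% = 2 mM ZnCl2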
CHOP inh – inhibitors of CHOP promoter induction, primary screen, cell-based, unfolded protein response, luciferase reporter | CHO-K1 CHOP-promoter luciferase, tunicamycin-induced, 15-18 h | inhibition, % at 10 µM | 220,000 compounds, 3.8% hits;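 active means compounds that reduced the stress-induced luciferase reporter signal by more than about 70% of percent inhibition, limit read from the data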;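 further: 0% = tunicamycin plus vehicle and 100% = wells without tunicamycin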
p97 ATPase inh – inhibitors of human p97 ATPase, primary screen, biochemical; AID 1481, 2009; inhibition, % at 8 µM; recombinant p97 ATPase, Kinase-Glo ATP luminescence, 3 h; 220,000 compounds, 0.42% hits; in the data active means inhibition above about 15%;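 further: 0% = DMSO vehicle and 100% = wells lacking enzyme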
Target sequence (P55072 whole entry, looked up): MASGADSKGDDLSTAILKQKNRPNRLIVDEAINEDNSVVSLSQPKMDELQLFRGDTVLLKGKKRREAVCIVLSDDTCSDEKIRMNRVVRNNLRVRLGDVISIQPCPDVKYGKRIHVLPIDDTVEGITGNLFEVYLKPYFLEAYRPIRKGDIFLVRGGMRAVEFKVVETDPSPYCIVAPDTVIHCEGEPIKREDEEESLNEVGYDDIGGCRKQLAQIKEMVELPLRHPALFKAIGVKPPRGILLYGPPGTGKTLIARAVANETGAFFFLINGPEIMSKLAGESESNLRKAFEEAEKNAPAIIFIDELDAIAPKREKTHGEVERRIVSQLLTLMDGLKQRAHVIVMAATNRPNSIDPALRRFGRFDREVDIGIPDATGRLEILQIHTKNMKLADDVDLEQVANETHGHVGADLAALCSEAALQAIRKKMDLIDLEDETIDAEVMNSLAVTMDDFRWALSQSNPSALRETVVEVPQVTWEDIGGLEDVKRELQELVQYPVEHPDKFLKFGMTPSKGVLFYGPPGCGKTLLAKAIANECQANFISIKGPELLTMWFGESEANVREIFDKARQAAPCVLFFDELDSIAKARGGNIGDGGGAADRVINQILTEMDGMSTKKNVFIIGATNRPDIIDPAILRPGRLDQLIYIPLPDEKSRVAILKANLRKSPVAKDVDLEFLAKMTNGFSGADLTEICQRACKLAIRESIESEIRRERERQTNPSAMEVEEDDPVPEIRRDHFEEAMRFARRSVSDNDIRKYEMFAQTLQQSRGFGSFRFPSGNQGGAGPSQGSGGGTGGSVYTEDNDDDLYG
XBP1 UPR activ – activators of adaptive XBP1 UPR arm, primary screen, cell-based, CHO-XBP1 luciferase reporter, luminescence, uHTS | 330,000 compounds, 0.33% hits | activation, % at 20 µM | IRE1-XBP1 UPR activation; percent of tunicamycin response, DMSO as zero;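 active means versus positive control, 20 µM dose yields 30% or more activation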;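 further: 100% = tunicamycin at 10 µg/mL and 0% = DMSO only wells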
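Material: IRE1-XBP1 luciferase reporter CHO line / Quantity: one thousand reporter cells per well / Buffer or medium: F12 with 10% serum / Compound: 20 µM single concentration, DMSO 1% / Times: 6 h treatment, 37 °C / Detection: Steady-Glo luciferase glow luminescence, 10 min after reagent addition / Benchmarks: tunicamycin high, DMSO low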
HCV NS3 hel inh – inhibitors of HCV NS3 helicase, primary screen, biochemical, Cy5 molecular beacon fluorescence; NS3 helicase DNA unwinding; AID 1800, 2009; Hepatitis C virus NS3 helicase; inhibition, % at 10.9 µM; 290,000 compounds, 0.56% hits;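 active means inhibition above the mean of all tested compounds plus 3 SD, set per campaign, cut at about 35% in these data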;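 further: 0% = DMSO wells and 100% = thioflavine S control wells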
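Measured by: Cy5 fluorescence, 0 and 60 min reads / Assay system: NS3 helicase fragment of HCV / Control set: low DMSO, high thioflavine S at 110 µM / Times: 1 h reaction at 25 °C, ATP-initiated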
PfM18AAP inh-2 – PfM18AAP inhibitors, malaria aminopeptidase, confirmation, biochemical, QFRET, recombinant enzyme, triplicate; shares compounds with PfM18AAP inh-1; H-Glu-NHMec fluorogenic cleavage; inhibition, % at 7.35 µM; 2,400 compounds, 28% hits; AID 2170, 2009;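 active means mean inhibition over replicate wells above the hit cutoff set for the earlier primary screen, cut at about 29% in these data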;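 further: 0% = median of test compound wells and 100% = 2 mM ZnCl2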
CTSL1 confirm – cathepsin L1 inhibitors, retest, confirmation, counter-screen for PFM18AAP inhibitor project, biochemical, QFRET, triplicate; shares compounds with PfM18AAP inh-1; purified cathepsin L1, Z-Leu-Arg-MCA fluorescence; inhibition, % at 5.96 µM; 2,400 tested, under 10 active; AID 2178, 2009;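 active means average inhibition across replicates above the hit cutoff set in the earlier primary screen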;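 further: 0% = median of test compound wells and 100% = Z-Phe-Ala-diazomethylketone 1 µM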
* = called active by the depositor; · = not tested or not shown. Most compounds without a hit are left out; they make up all but 4.5% or so of the library.

SMILES	UPR CHOP act	PfM18AAP inh-1	CHOP inh	p97 ATPase inh	XBP1 UPR activ	HCV NS3 hel inh	PfM18AAP inh-2	CTSL1 confirm
C=CCn1c(-c2cc3cccc(OC)c3o2)n[nH]c1=S	-1	33*	-9	7	0	-5	-10	1
CCn1c(CSc2ncn[nH]2)nc2cc(C(=O)O)ccc21	-1	48*	-23	6	1	1	9	6
O=C1C=C(NCc2ccc(Cl)cc2)CC(c2ccco2)C1 (configuration not stated)	0	10	-10	9	0	18	·	·
CC(Sc1ncn[nH]1)C(=O)NCc1ccccc1 (configuration not stated)	-1	35*	·	·	-7	6	17	-1
O=C(NC1CCCCC1)C(c1ccccc1)N1CCc2ccccc21 (configuration not stated)	-2	6	53	-10	-1	-4	·	·
CCCN(CCC)Cc1c(C(=O)N/N=C/c2c[nH]c3ccccc23)nnn1-c1nonc1N	2	5	·	·	-2	-23	·	·
C=CCc1c(C)nc(C)nc1N/N=C/c1ccccc1O	1	49*	22	-8	0	6	-36	3
O=C(NNc1cccc(Cl)n1)Nc1ccccc1Cl	1	50*	34	-2	-2	-3	34*	-3
Cc1ccc2nc(NCc3ccccc3)c(C#N)cc2c1	5	2	38	1	2	0	·	·
CCn1c(N)c(C(=O)NC)sc1=S	4	50*	2	8	-2	4	37*	-1
C=CCn1c(SCC(=O)NCC)nc2sc3c(c2c1=O)CCC3	2	5	·	·	-2	2	·	·
O=C(O)C1CCN(S(=O)(=O)c2ccc(N3CCCC3C(=O)O)c([N+](=O)[O-])c2)CC1 (configuration not stated)	-4	36*	·	·	-4	4	-21	1
Cc1ccc(NC(=O)c2ccc(=O)[nH]c2)cc1S(=O)(=O)N1CCCCCC1	0	·	·	·	-4	·	·	·
S=C(Nc1cccc(Cl)c1Cl)Nn1cnnc1	-1	82*	6	4	0	2	82*	-1
COc1ccc(Cl)cc1C(=O)NNC(=O)CSc1nncn1C	0	·	·	·	-1	·	·	·
CCOc1ccc(/C=N/NC(=O)c2ccc(F)cc2)cc1CN1CC2CC(C1)c1cccc(=O)n1C2 (configuration not stated)	2	·	·	·	-3	·	·	·
Cc1ccc(N(CC(=O)NCc2ccco2)C(=O)CCC(=O)Nc2nccs2)c(C)c1	3	6	·	·	0	-2	·	·
O=C(c1ccc(Cl)s1)N1CCN(S(=O)(=O)c2ccc(Cl)cc2)CC1	6	·	·	·	-3	·	·	·
COCC1CCN(Cc2cn[nH]c2-c2ccc(OC)c(F)c2)C1 (configuration not stated)	0	13	-9	3	-4	-13	·	·
CC(C)[C@H](NC(=O)C1CC(=O)N(c2ccc3c(c2)OCO3)C1)C(=O)NC1CCCC1 (some centres not stated)	-1	15	·	·	-5	14	·	·
O=C(COc1ccc2ccccc2c1Br)Nn1cnnc1	0	56*	-4	-6	3	17	37*	-2
COc1ccc(CC(=O)NCc2n[nH]c(=S)n2-c2cccc(C)c2)cc1	-2	40*	-7	7	-7	-3	-17	3
Cc1cc(C)n2nc(SCCOc3ccccc3F)nc2n1	1	-14	-13	10	1	-14	·	·
COc1ccc(NC(=S)Nn2cnnc2)c(OC)c1	0	72*	·	·	-6	-4	80*	-3
Cc1cc(/C=N/Nc2ccc([N+](=O)[O-])cn2)c(C)n1-c1ccccc1	1	51*	7	1	0	22	-20	3
SMILES	UPR CHOP act	PfM18AAP inh-1	CHOP inh	p97 ATPase inh	XBP1 UPR activ	HCV NS3 hel inh	PfM18AAP inh-2	CTSL1 confirm
Cc1ccccc1NC(=O)c1sc2nc(N3CCOCC3)c3c(c2c1N)CCCC3	5	41*	·	·	2	-8	26	3
CS(=O)(=O)c1ccc(Cl)c(NC(=O)CCN2C(=O)NC3(CCCC3)C2=O)c1	0	·	·	·	0	·	·	·
COc1ccc(NC(=S)Nn2cnnc2)cc1OC	1	79*	7	3	-4	9	76*	0
Cc1cc(=O)[nH]c2c(N=Nc3ccc(O)cc3)c(N)nn12	·	61*	12	3	·	12	62*	6
S=c1[nH]nc(Cc2ccccc2)n1-c1ccccc1	0	16	18	3	-1	1	·	·
O=C(c1ccco1)N1CCN(C(=O)c2ccccc2[N+](=O)[O-])CC1	-2	-11	-6	3	0	1	·	·
COc1ccc(C(=O)NNC2=CC(=O)CC(C)(C)C2)cc1	2	47*	0	-6	-1	-10	27	-1
CCCOc1cccc(C(=O)N/N=C/c2ccoc2)c1	2	3	·	·	1	7	·	·
C[C@H](NC(=O)c1ccco1)C(=O)N1CCCC1	-2	2	·	·	-1	-8	·	·
COc1ccc(-c2nnc(NC(=O)c3ccccc3[N+](=O)[O-])s2)c(OC)c1	0	-1	·	·	17	21	·	·
COCCC(=O)Nc1ccc2c(c1)CN(C(=O)c1ccc(CSC)o1)CC2	0	4	·	·	-6	11	·	·
O=C(Nc1ncn[nH]1)C(F)(F)C(F)F	-1	32*	5	5	2	-8	8	-8
CCOc1ccccc1N/C(=C(/C(Cl)=C(Cl)Cl)[N+](=O)[O-])n1cncn1	1	83*	-8	-1	1	-3	74*	5
N#CC/C(N)=N/Nc1nc2ccccc2nc1Cc1ccccc1	0	36*	·	·	-1	29	9	-4
CCSc1ccccc1C(=O)Nc1ccc(S(=O)(=O)NC(C)=O)cc1	0	32*	-25	-3	-3	11	-33	5

High-throughput results deposited in PubChem by several laboratories.
